Source: PubChem BioAssay
WT yeast gro inh = growth inhibition of WT yeast, mitochondrial fusion screen. inhibition, % at 10 µM. hit rate 2.1% among 190,000. mitochondrial fusion phenotypic screen, WT strain. AID 1362; in the data active means inhibition above about 58%; tested in S. cerevisiae
Insulin prom up = MIN6 insulin promoter up-regulation | MIN6 insulin promoter-GFP reporter, high-content imaging; stronger effect = higher value | z-score at 5 µM | hit rate 0.3% among 190,000;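 active means z-score above 3 at 5 µM with at least 500 cells counted in the well; inconclusive means wells under 500 cells, flagged as cytotoxic or low count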
Autophagy HCS = modulators of autophagy; MEF GFP-LC3 puncta imaging; test concentration mostly 10 µM; calls only at 10 µM (by protocol); hit rate 0.98% among 190,000; AID 463193;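 active means percentage of spot-positive cells more than 3 SD above its plate mean, without a fluorescence outlier flag or 80% toxicity; inconclusive means no clear call, values can overlap the other calls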;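 further: spot-positive cell cutoff set from DMSO-treated cells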
KCC2 mod = KCC2 (human) Cl- transport modulation | B-score of Tl+ flux slope (higher = more flux/activation; lower = inhibition) at 10 µM | KCC2 cells, thallium flux FluoZin-2 fluorescence | hit rate 2.2% among 190,000 | AID 1456;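 active means thallium flux slope and its plate-corrected score both differing from the plate sample mean at a set confidence after two filtering rounds, in either direction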;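 further: slope of fluorescence scaled to starting intensity during 10 to 20 s after thallium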
Rad51 HR inh = Rad51 (human) homologous recombination inhibition | Q06609 | hRad51 DNA strand exchange, fluorescence dequenching | inhibition, % at 10 µM | hit rate 0.085% among 200,000 | AID 1385;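 active means inhibition above 40% at the single screening dose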;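 further: 0% = DMSO control wells and 100% = blanks with heterologous ssDNA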
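System: hRad51 filaments on single-stranded DNA; reagent: Fluorescein- and BHQ1-tagged 47-mer duplex; compound dosing: one concentration, 10 µM final; timing: filaments 15 min 37 °C, then compound 30 min; measured by: fluorescein emission 520 nm, excitation 485 nm; benchmarks: per-plate controls and blanks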
SKKanGAS inh = blocks kanamycin growth of S. pyogenes SKKanGAS strain; BacTiter-Glo, 6 h; inhibition, % at 7.5 µM; hit rate 1.3% among 300,000;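 active means mean replicate score, as percent of positive control median, at least 50; inconclusive means mean below 50 but one replicate at or above 50; inactive means mean and every replicate below 50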;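 further: strain carries kanamycin resistance gene driven by streptokinase promoter and grows in 40 µg/ml kanamycin; loss of luminescence reflects streptokinase promoter inhibition or plain growth inhibition; 0% = median of DMSO wells and 100% = positive control at its reference dose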
An asterisk follows results filed as active; i = inactive; u = inconclusive; x = no result given; + = active, no number; ! = not confirmed by another sample. Shown are actives, neighbours in structure and some others; about 4.2% of the full set was active somewhere.

SMILES | WT yeast gro inh | Insulin prom up | Autophagy HCS | KCC2 mod | Rad51 HR inh | SKKanGAS inh
COc1ccc(-n2nnc3c(=O)n(CC(=O)N4CCCc5ccccc54)cnc32)cc1 | 17.9 | 0.31 | i | -1.12 | -6.4 | -6.1
CC1(C)N=C(N)NC(Nc2ccccc2)=N1 | -4.8 | -0.6 | i | 0.862 | 1.3 | 63.6*
Cc1c(N=C2SCC(=O)N2/N=C/c2ccccc2)c(=O)n(-c2ccccc2)n1C | -10.6 | 0.71 | i | -0.115 | -1.1 | -4.8
CCC(C(=O)OC)n1c(-c2ccccc2)nc2ccccc2c1=O (centres undefined) | 59.7* | -0.96 | i | x | -2.2 | 1.5
COc1cccc(-c2nc(-c3ccc(NC(=O)c4cccs4)cc3)no2)c1 | 58.1* | 0.8 | i | 1.69 | -7.8 | 48.2
Cc1cc(C(=O)Nn2c(-c3ccc(Br)cc3)nc3ccccc3c2=O)ccc1[N+](=O)[O-] | 68.4* | x | i | -0.339 | -4.0 | 11.7
O=C(O)CCCCN1C(=O)/C(=C\c2ccc(OCc3ccccc3)c(OCc3ccccc3)c2)SC1=S | x | x | x | x | x | 50.1*
CN(C)CCCN=Cc1c(O)n(Cc2ccc3c(c2)OCO3)c(=O)c2ccccc12 | -4.0 | -0.58 | + | -0.816 | -0.9 | 3.1
O=C(Nc1nc(=O)c2ccccc2s1)c1ccc(F)cc1 | -12.5 | x | i | 47.3* | 1.1 | 9.3
Cc1conc1NC(c1cccs1)c1ccc2cccnc2c1O (centres undefined) | -23.3 | -0.22 | i | 1.08 | -2.9 | 100.0*
CSc1sc(C(=O)Nc2ccc(F)cc2F)c2c1C=CCC2 | x | -0.25 | x | 0.188 | 13.8 | 9.6
Fc1ccc(Br)cc1C1C=C(c2ccc(Br)cc2)Nc2ncnn21 (centres undefined) | 52.8 | x | i | 1.91 | 7.2 | 30.5
CC(c1ccccc1)n1c(-c2ccccc2F)n[nH]c1=S (centres undefined) | x | x | x | x | x | 19.0
Cc1ccccc1OCC(=O)Nc1ccc(C(=O)Nc2ccccc2C(=O)O)cc1 | x | x | x | x | x | 59.4*
Clc1ccc2oc(-c3ccccn3)nc2c1 | -7.3 | 3* | i | 0.0305 | -7.2 | 0.8
CCCc1ccc(-c2cc(C(=O)Nc3ccc([N+](=O)[O-])cn3)c3ccccc3n2)cc1 | 9.5 | 0.45 | i | -0.0473 | 6.2 | 18.2
COc1cc(C(=O)NC(=S)NNC(=O)[C@H]2C[C@@H]2c2ccccc2)cc(OC)c1OC | x | 0.14 | x | 5.48 | -10.8 | 90.4*
CCNC(=S)Nc1scc(-c2ccccc2)c1C(=O)OCC | 37.0 | -1.62 | i | 41.8* | 7.4 | 34.2
CC1=C(C(=O)Nc2cc(C(=O)N(C)Cc3ccccc3)ccc2C)SCCO1 | x | x | x | x | x | 15.2
O=C1NN(c2ccccc2)C(=O)/C1=C/c1ccc(Sc2cccc3ccccc23)o1 | -2.7 | -0.49 | i | -1.26 | x | 50.0*
COC(=O)CSc1nnc(CNS(=O)(=O)c2ccc(C)cc2)n1C | -13.2 | 1.49 | i | -0.0928 | 5.0 | -3.1
Cc1csc2nc(CSc3nc4ccccc4o3)c(Br)n12 | 21.3 | 0.79 | i | -2.31 | -2.2 | 60.1*
O=C(Cn1cnc2c(nnn2Cc2ccc(Cl)cc2)c1=O)c1ccccc1 | -10.4 | -0.04 | i | -2.64 | 1.0 | -12.5
CCCCN(C(=O)c1ccc(C)cc1)c1c(N)n(CCC)c(=O)[nH]c1=O | x | x | x | x | x | -0.3
Cc1ccccc1CC(=O)N1CCCC(CNC(=O)c2ccc(F)cc2)C1 (centres undefined) | x | x | x | x | x | -1.7
SMILES | WT yeast gro inh | Insulin prom up | Autophagy HCS | KCC2 mod | Rad51 HR inh | SKKanGAS inh
FC(F)(F)c1nnc2ccc(N3CCCC3)nn12 | -5.2 | 0.21 | i | -0.193 | 56.7* | -9.8
CC1CCC(C(C)C)C(OC(=O)Cn2c(-c3ccccc3)[n+](C)c3ccccc32)C1 (centres undefined) | 40.0 | u | +! | -0.117 | 6.5 | 12.4
CN(C(=O)c1ccccc1Cl)C1CCCCC1 | -22.1 | 1.1 | i | -0.0337 | -1.3 | x
Cc1ccc(NC(=O)c2ccc(OC(=O)COc3ccc(Cl)cc3C)cc2)cc1 | -0.9 | -0.21 | i | 0.463 | 9.7 | -5.9
Cc1oc(-c2cc(F)cc(F)c2)nc1CN1CCN(C(=O)c2ccco2)CC1 | x | x | x | x | x | -6.9
COc1ccc2nc(N3C(=O)CNC3=S)sc2c1 | x | x | x | 3.58 | -6.8 | 65.4*
CCC(=O)Nc1ccc(OCC2CCCO2)cc1 (centres undefined) | x | x | x | x | x | 0.5
CCOc1ccccc1C(=O)NC(C(=O)OCC(=O)Nc1nnc(-c2ccccc2)o1)C(C)C (centres undefined) | 12.1 | 0.08 | i | -0.0992 | -0.7 | 60.3*
O=[N+]([O-])c1ccc(Nc2nc(NCCO)nc(N3CCCC3)n2)cc1 | 3.0 | -1.93 | i | -0.295 | -5.6 | 97.5*
CCCC(=O)Nc1cccc(NC(=O)c2cccc([N+](=O)[O-])c2C)c1 | 7.6 | 0.43 | i | 0.0266 | -5.4 | -5.1
Clc1ccc2c(N/N=C/c3cccc(Br)c3)ccnc2c1 | 98.7* | -1.45 | i | 0.538 | -4.9 | 82.4*
CCC(=O)N1CCc2cc(S(=O)(=O)N3CCN(c4cc(Cl)ccc4C)CC3)ccc21 | x | x | x | x | x | -4.8
Cc1ccsc1C(=O)N1CCCC(CO)(Cc2ccccc2F)C1 (centres undefined) | x | x | x | x | x | 2.5
CCOc1cc(/C=C/c2ccc3cccc([N+](=O)[O-])c3n2)cc(Cl)c1O | 8.3 | -1.04 | i | -0.706 | -2.8 | 7.1
Fc1ccc(NC(=S)NN=C2CCCCCC2)cc1 | 3.9 | -1.18 | i | 21.7* | -3.0 | -2.5
COC(=O)c1cccc(NC(=S)Nc2ccccc2Cl)c1 | x | 0.7 | x | 0.698 | x | 6.8
Cc1ccc(NC(=O)CSC(C)C(=O)OCC(=O)N2CCN(C(=O)c3ccco3)CC2)cc1 (centres undefined) | x | x | x | x | x | 0.8
COc1cccc(-c2nc(-c3ccc(NC(=O)c4ccncc4)cc3)no2)c1 | -8.3 | 0.66 | i | x | -3.4 | -2.4
CCN1C(=O)C(O)(C2COC(C)(C)CC2=O)c2cc(Br)ccc21 (centres undefined) | -2.9 | x | + | 0.552 | 1.6 | -11.7
CC(C)(CO)C(O)C(=O)NCCCO (centres undefined) | x | x | x | x | x | -2.5
N/N=C(/Cc1nc2ccccc2[nH]1)c1ccc([N+](=O)[O-])cc1 | 90.1* | -0.53 | i | 0.0888 | -6.0 | 11.7
CC(C)c1onc(C(=O)NC2CCCCC2)c1[N+](=O)[O-] | 2.1 | -0.21 | i | -0.259 | x | -4.5
CCOc1ccc(NC(=O)CCC(=O)NNC(=O)COc2ccccc2C)cc1 | -4.4 | 1.45 | + | -0.161 | 15.5 | -3.2
COc1ccc2o/c(=N/NC(=S)Nc3ccccc3)c(C(N)=O)cc2c1 | -13.9 | -0.25 | + | 0.544 | 1.8 | -2.5
C[C@@H](C(=O)N1CCN(C(=O)OC(C)(C)C)CC1)n1cc(CCCN=C(NC(=O)OC(C)(C)C)NC(=O)OC(C)(C)C)nn1 | 3.4 | 1.17 | i | -0.358 | -6.5 | -2.8
N#CCc1c(C#N)c(N)nc(N2CCCC(CO)C2)c1C#N (centres undefined) | 11.3 | 0.87 | + | 1.17 | -6.5 | -0.8
COc1ccccc1NC(=S)N(Cc1cccnc1)Cc1ccccc1Cl | 25.9 | -0.23 | i | -0.183 | -0.6 | 6.4
O=C(CSc1ccc2ccccc2c1)Nc1ccc(S(=O)(=O)Nc2nccs2)cc1 | 13.0 | 0.15 | i | 0.0384 | -10.4 | 35.0
